Measurements taken from ChEMBL document CHEMBL4513216, “Probing the Open Global Health Chemical Diversity Library for Multistage-Active Starting Points for Next-Generation Antimalarials” (ACS Infect Dis, 2020).

Assay: Toxicity liver stage against HepG2, at 10uM
Assay type: cell-based
Parameters: test concentration 10 uM, cell line HepG2-A16-CD81EGFP
Conditions: human, HepG2-A16-CD81EGFP cells; read-out: INHIBITION
Summary of the method: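 Uninfected HepG2-A16-CD81EGFP cells, 3 × 10^3 per well, 1536-well, plated on prespotted compound at 10 μM final, parasite-free screening media added to match infected plates; puromycin 10 μM positive, DMSO 0.5% negative; run in parallel with 48 h PbLuc assay at 37 °C, 5% CO2; viability by CellTiter-Glo luminescence, normalized to controls.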

Row | SMILES | cytotoxicity at 10 µM
1 | NC(=O)C1CCN(C(=O)NCCOc2ccc3c(c2)CCC3)CC1 | -7.07%
2 | Cc1cccc(C2(C(=O)NCCCn3cccn3)CC2)c1 | -7.66%
3 | CCc1nc(C(=O)N2CC(C)CN(C)c3ccccc32)c[nH]1 (stereo not given) | -3.47%
4 | Cn1cnc2nc3n(c2c1=O)CCC3 | -0.409%
5 | CC(NC1(CNC(=O)OC(C)(C)C)CCOCC1)c1ccccc1 (stereo not given) | 3.63%
6 | Cc1cnc(CN2CCC(N(C)Cc3noc(C4CC4)n3)C2)o1 (stereo not given) | -12.6%
7 | CN(C)c1cc(C(=O)N2CCCCCC2)ccn1 | -8.83%
8 | O=C1CO[C@H]2CN(Cc3cccc(F)c3F)C[C@@H]2N1C1CCOCC1 | -12.3%
9 | Cc1cnc(C(=O)N2CCc3c(nc(-c4ccncc4)[nH]c3=O)C2)cn1 | 8.62%
10 | CCS(=O)(=O)N[C@H]1CN(Cc2noc(COC)n2)C[C@@H]1C1CC1 | -3.22%
11 | COc1cc(N2C[C@@H]3COC[C@]3(COc3cccnc3)C2)ncn1 | 2.13%
12 | O=C(c1cc(F)cc(F)c1)N1CCC(O)(C(F)(F)F)CC1 | 7.08%
13 | CC(C)CN1CC(c2nc(C3CC3)n[nH]2)CC1=O (stereo not given) | -1.64%
14 | CCN1CCC2(COCc3c(C)nc(N4CCOCC4)nc32)C1 (stereo not given) | -141%
15 | CS(=O)(=O)NCC1CCCN(C(=O)c2ccc3c(c2)CCC3)C1 (stereo not given) | -5.52%
16 | Fc1cc(Cl)cnc1N1CCCC(c2nccn2Cc2ccncc2)C1 (stereo not given) | -2%
17 | O=C(NCC(F)(F)F)C1CSCN1S(=O)(=O)c1ccccc1F (stereo not given) | -16.3%
18 | Cc1cc(N(C)C)nc(N2CCCC2c2ccccn2)n1 (stereo not given) | 3.16%
19 | O=C(c1ccc2[nH]cnc2c1)N1CCC(Oc2cccnc2)CC1 | -12.8%
20 | COc1ccc(CNC(=O)CCc2nnc3ccccn3c2=O)cc1 | -13.5%
21 | Cc1c(C(=O)N2CCC2(C)C)nnn1-c1cccc2cnccc12 | -2.15%
22 | COCCN(Cc1ccccn1)C(=O)Nc1cccnc1-n1cccn1 | 1.06%

Row | SMILES | cytotoxicity at 10 µM
23 | O=C(CCc1ccsc1)Nc1ccnn1C1CCS(=O)(=O)C1 (stereo not given) | 9.01%
24 | CCC(C(=O)NC)N(c1cccc(C)c1)S(C)(=O)=O (stereo not given) | -11.8%
25 | COC(=O)N1CCc2ccccc2C1C(=O)NCC(F)(F)F (stereo not given) | -2.96%
26 | CC(C)N1CCc2c(CN(C)Cc3ccco3)cncc2C1 | -2.39%
27 | CC(=O)c1c(F)cccc1NCC(O)C1CC1 (stereo not given) | 13.4%
28 | COc1c(C)cnc(CN(C)C2CCN(C3CCOCC3)CC2)c1C | -17.7%
29 | Cc1nc(N2CCN(C(=O)c3cccnc3)CC2)cc(-n2cccc2)n1 | -5.19%
30 | COc1cnc(C2(O)CCN(C(=O)c3cccnc3)CC2)c(OC)n1 | 0.41%
31 | CN1CC2(CCN(Cc3ccoc3)CC2)COc2ccccc2S1(=O)=O | -1.48%
32 | OC(CN1CCC(c2ccn[nH]2)CC1)c1ccccc1F (stereo not given) | -25.5%
33 | CC(C)(C)CC(=O)NC[C@H]1OC[C@@H](NCc2ccccn2)[C@@H]1O | -5.28%
34 | Cc1cccc(C)c1OC1CN(C(=O)C2CCN(C(=O)N(C)C)CC2)C1 | 2.69%
35 | CNC(=O)c1nc(COc2c(C)occc2=O)no1 | 3.08%
36 | COc1cc(C2c3c(n[nH]c3C)N=C3COC(=O)C32)cc(Br)c1O (stereo not given) | 75.4%
37 | Cc1ccc([C@@H]2CN(C(=O)c3csc(C)n3)C[C@H]2NC(=O)C2CC2)cc1 | -5.99%
38 | c1cc(CN2CCN(Cc3cscn3)CC2)cs1 | 2.45%
39 | Cc1ccc(CNC(=O)c2ccc(S(=O)(=O)N3C[C@H]4C[C@@H]3CN4)cc2)o1 | -7.2%
40 | Cc1ccc(N(CC(=O)NCc2nnc3n2CCC3)S(C)(=O)=O)cc1 | -4.66%
41 | COc1ncccc1C(=O)N1CCCC1c1nc(-c2ccccc2)no1 (stereo not given) | 1.75%
42 | Cc1cnn(CCNCc2csc(COc3ccccc3)n2)c1 | 1.77%
43 | COc1ccc(C(=O)Nc2ccccc2-c2ccc(=O)n(C)n2)nn1 | 2.18%
44 | O[C@H]1COCCN(Cc2cccc3c2OCO3)C1 | -3.04%

Row | SMILES | cytotoxicity at 10 µM
45 | COc1cccc(-c2n[nH]cc2CNC2CCCN(C)C2)c1 (stereo not given) | -8.86%
46 | CCCS(=O)(=O)N1C[C@@H]2COC[C@]2(CN2CCOCC2)C1 | 1.86%
47 | CC(=O)N1N=C(c2ccccc2)OC1C(=O)NCC(=O)OC(C)(C)C (stereo not given) | -0.376%
48 | CCN1CC(COC(=O)c2cccc(Br)c2)CC1=O (stereo not given) | 4.91%
49 | CC(C)(C)c1coc([C@@H]2COCCN2CC2CC2)n1 | -10.1%
50 | O=c1n(CC2CC2)nc(C2CCNCC2)n1Cc1ccccc1 | -4.8%
51 | CN1C(=O)CO[C@H](c2ccc(NC(=O)c3cccc(F)c3)cc2)[C@H]1CO | 10%
52 | CN(C)C(=O)CN1CC[C@H]2CN(C3CCOCC3)C[C@@H]2C1=O | -3.84%
53 | Cn1cc(CN2CCc3c(cnc(-c4ccccc4)c3C(=O)O)C2)cn1 | 4.2%
54 | CNS(=O)(=O)c1ccc(CNC(=O)NCc2cc[nH]n2)cc1 | 1.91%
55 | Cc1nc(NC(=O)NCCCN2CCC(C(N)=O)CC2)sc1C | 0.902%
56 | CN(C)c1nccc(N(C)C2CCN(CC3CCOC3)CC2)n1 (stereo not given) | -18.9%
57 | NC(=O)CC1CCCN(C(=O)NCC2(c3cccs3)CCCC2)C1 (stereo not given) | 1.9%
58 | O=C(Cn1ccc2ncccc2c1=O)N1CCCCC1 | -7%
59 | Cn1c(N2CC[C@H](O)C2)nc2cc(C(N)=O)ccc21 | 5.83%
60 | CC(C)N1CCO[C@@H]2CN(S(=O)(=O)c3cccs3)CC[C@@H]2C1 | 5.9%
61 | O=C(C1CCN(c2ccnc3ccc(Br)cc23)CC1)N1CCOCC1 | 15.6%
62 | CN(Cc1nc(C2CC2)no1)C(=O)c1cccc(CC2CCNCC2)c1 | 2.74%
63 | CCc1ccccc1OC1CN(C(=O)CN(C)Cc2ccncc2)C1 | -4.55%
64 | CC(C)c1cc(N2CCC(CCC(=O)NC3CC3)CC2)n2nccc2n1 | -9.12%
65 | CC(NC1CCN(CCS(C)(=O)=O)CC1)c1cnn(C(C)C)c1 (stereo not given) | -0.132%
66 | Cn1ncc2c1NC(=O)CC2c1c(F)cccc1Cl (stereo not given) | 46.1%

Row | SMILES | cytotoxicity at 10 µM
67 | CC1=C(c2ccc(C(C)C)cc2)S(=O)(=O)N=C1N1CCc2ccccc21 | -16.8%
68 | c1cncc(CN2CCc3ncnc(NCCc4c[nH]cn4)c3CC2)c1 | 2.57%
69 | Cc1ccc(-c2nc(CNCC3CN(C)CCO3)co2)c(C)c1 (stereo not given) | -16.4%
70 | Cc1c(C(=O)N2CC(Cc3nccc4ccn(C)c34)C2)cnn1C | -26.3%
71 | CC(CS(C)(=O)=O)NCc1cc(Cl)ccc1F (stereo not given) | -46.6%
72 | O=C(c1cccc2ncccc12)N1CCCN(c2cccnn2)CC1 | -2.08%
73 | CCC(C)C(=O)NCc1cccc(OCCN(C)C2CCOCC2)c1 (stereo not given) | -0.114%
74 | Cc1csc(CCNC(=O)C2CCCN(C3CCOCC3)C2)n1 (stereo not given) | 3.01%
75 | O=C(CN1CCOCC1)Nc1ccc(C(F)(F)F)cc1Cl | 4.72%
76 | CCC(CC)C(CNC(=O)Nc1cnn(CCOC)c1)N(C)C (stereo not given) | -6.87%
77 | CC(C)c1cc(NC(=O)CN2CCn3c(nnc3C3CC3)C2)on1 | -14.1%
78 | CCCNC(=O)COc1cc(C)c2c(C)nn(-c3ccc(C)cc3)c2n1 | -0.217%
79 | Cn1cc(NC(=O)CCCc2cccs2)c(=O)n(C)c1=O | 5.55%
80 | COc1ncccc1NC(=O)NC(CCCO)c1ccccc1 (stereo not given) | 11.2%
81 | Cc1cn2c(n1)CCC(NS(=O)(=O)c1cc(C)sc1C)C2 (stereo not given) | 2.74%
82 | O=C(OCc1ccccc1)N1CC[C@H]2CC(CO)O[C@@H]2C1 (stereo not given in full) | -97.7%
83 | CC(C)Oc1ccccc1OCCN1C(=O)CCNC1=O | -6.67%
84 | CC(=O)N1CCC(c2nccnc2-c2ccc(C(=O)O)cc2)CC1 | 11.1%
85 | CC(C)(C)C(=O)N[C@H]1C[C@@H](Cc2cc(CN3CCOCC3)on2)C1(C)C | -7.15%
86 | COc1cc(F)c(S(=O)(=O)Nc2cnc(O)cc2C)cc1OC | 5.66%
87 | Cc1cccnc1N1CCC(c2nccn2Cc2cscn2)CC1 | -0.65%
88 | Cc1nc2c(c(=O)n1C)CCN(C(=O)Cn1cccc1)CC2 | -2.18%

Row | SMILES | cytotoxicity at 10 µM
89 | Cc1nn(C)cc1-c1cncn1CCc1ccc2c(c1)OCCO2 | 11.5%
90 | O=C(Cc1ccc2c(c1)OCCO2)N1CCCC(n2ccnc2)C1 (stereo not given) | 3.8%
91 | CCCNC(=O)CNC(=O)c1scnc1C | 8.86%
92 | CN(CCN1CCCCCC1)c1nccc(N2CCC(O)C2)n1 (stereo not given) | 5.27%
93 | CCN1CCN(C2CCN(Cc3nc(-c4ccoc4)no3)CC2)C1=O | -7.39%
94 | Cc1cc(C(=O)NCC(O)c2c(Cl)cccc2Cl)nn1C (stereo not given) | -9.38%
95 | O=C(NCc1cccnc1)c1cn(CCc2ccccc2)nn1 | 4.39%
96 | CN(C)Cc1cc(C2CCCCN2S(=O)(=O)Cc2ccccc2)nn1C (stereo not given) | 0.57%
97 | O=C1CC(c2ccc(C(=O)O)cc2)c2ncn(-c3cccc(F)c3)c2N1 (stereo not given) | -4.74%
98 | Cc1cccnc1NC(=O)NC(CCO)C(C)(C)C (stereo not given) | 2.3%
99 | COCC(c1cccc(C(F)(F)F)c1)N(C)C(=O)c1cccnc1 (stereo not given) | -5.28%
100 | COc1ccc(NCCC(=O)NCc2cccnc2N(C)C)cc1 | -2.06%
101 | O=S(=O)(CC1CCCCC1)NCc1ccc(O)nc1 | 5.27%
102 | COc1cccc(-c2ncc(CN3CC[C@@H]4CC[C@H](C3)N4)s2)c1 | -12.4%
103 | Cc1cc(CN2CCN(C(=O)NCc3cccs3)CC2)on1 | -1.68%
104 | CCC(NC(=O)c1coc(COc2cccc(F)c2F)n1)C(=O)NC (stereo not given) | 1.03%
105 | CCS(=O)(=O)c1ncc(CN2CCSCC2)n1CCc1ccccc1 | -1.95%
106 | CCOC(=O)c1ccc(NC(=O)c2cc3c([nH]c2=O)CCCC3)cc1 | 9.13%
107 | CSc1ccc(-c2nc(CN3CCNCC3C)c(C)o2)cc1 (stereo not given) | -5.58%
108 | C[C@@H]1CN(Cc2cccc(F)c2)C[C@]12CCN(Cc1cccnc1)C2=O | -2.6%
109 | O=C(Nc1ccccc1C(=O)NCCN1CCOCC1)c1ccco1 | -0.972%
110 | CC(C)N1CCc2ncn(C)c2C1C(=O)N1CCOCC1 (stereo not given) | 10.9%
